Bioassay records: PubChem BioAssay, Broad Institute
Shown are actives, neighbours in structure and some others; about 1.7% of the full set was active somewhere.
Cneo AK release: Cryptococcus neoformans lysis via adenylate kinase release | C. neoformans lysis, adenylate kinase release luminescence, 4 h; normalised: neutral wells 0, clomiphene wells 100 | lysis activity, % at 15 µM | hit rate 0.2% among 360,000 | AID 651654;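 active = mean lysis activity across replicates of at least 80%, whatever share of replicates individually reach that level; inactive = mean lysis activity below 80%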
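Test system: log-phase Cryptococcus neoformans yeast cells. Input: 5 × 10^6 yeast cells/mL. Medium: fresh YPD growth medium. Doses: single dose. Incubation: static 4 h at 37 °C with compound, 1 h detection. Measured by: luminescent adenylate kinase detection reagent. Read-out: signal increase indicating cell lysis. Benchmarks: Clomiphene.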
CaV13 FRET inh: Disruptors of the CACNA1D IQ motif to Ca2+-dependent inactivation inhibitor domain association, primary screening, Förster resonance energy transfer in intact living … | hit rate 0.098% among 340,000 | HEK cells, CFP/YFP FRET ICDI-IQ, plate reader, 10 min; percent FRET-ratio fall versus neutral wells | inhibition, % at 12.3 µM;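 active = mean replicate inhibition of at least 30% and at least 1% of replicates passing that level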;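 also: 0% = median of the neutral control wells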
CFTR F508del cor: CFTR F508del correction in bronchial cells; CFBE cells, YFP halide quenching; stimulated with forskolin plus potentiator P3; % fluorescence drop versus neutral controls; activity (quench increase), % at 7.58 µM; hit rate 0.36% among 350,000;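 active = mean added fluorescence quench of at least 8% versus neutral control, with both replicates also reaching 8%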;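 also: cells transiently co-express mutant CFTR-F508del with the halide-sensitive YFP; corrector assay measuring rescue of mutant channel to the surface after 24 h compound exposure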
Ecoli rRNA inh: inhibits bacterial ribosomal RNA function over humanized ribosomes. hit rate 1.6% among 350,000. E. coli WT GFP vs humanized-ribosome RFP mutants, fluorescence, 24 h; stronger effect = lower value; DMSO median 0, no signal -100. GFP signal change (wild-type ribosome), % (concentration not given with the values). AID 720706;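 active = significant combined selectivity score with lowered wild-type GFP, culture density cut under 30%, mutant RFP and density less affected; inactive = any of these conditions unmet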
Active calls of the source: *; ! = not confirmed by another sample.

How did COc1ccc2c3c([nH]c2c1)[C@@H](CO)N(Cc1cc(F)ccc1F)CC31CCN(C(C)=O)CC1 do in these assays?
CFTR F508del cor: -1; Ecoli rRNA inh: 4

What do the screens show for `O=C(/C=C/c1cn(-c2ccccc2)nc1-c1cccs1)NCCN1CCOCC1`?
Cneo AK release: -7; CaV13 FRET inh: 5; CFTR F508del cor: 0; Ecoli rRNA inh: -30*

What do the screens show for `O=C1O[C@H](c2ccccc2)[C@H](c2ccccc2)N2[C@H]1[C@@H](C(=O)N1CCCCCCC1)[C@]1(C(=O)Nc3ccc(C#CC4=CCCCC4)cc31)[C@H]2c1ccc(OCCO)cc1`?
CFTR F508del cor: 1

Results for COc1ccc(C#Cc2ccc3c(c2)[C@@H]2[C@@H](CCN2C(=O)C2CCCC2)[C@H](CO)N3)cc1 ?
CFTR F508del cor: 2; Ecoli rRNA inh: -2

How did COc1ccc2[nH]cc(C(=O)NCCc3ccccc3)c(=O)c2c1 do in these assays?
Cneo AK release: -1; CaV13 FRET inh: -20; CFTR F508del cor: -1; Ecoli rRNA inh: -21*

Results for COCCCNC1=C(Cl)C(=O)c2ccccc2C1=O ?
Cneo AK release: -2; CaV13 FRET inh: -5; CFTR F508del cor: -4; Ecoli rRNA inh: -40*

Results for Nc1nonc1C(=Nc1ccccc1)NO ?
Cneo AK release: 1; CaV13 FRET inh: -7

How did c1ccc(-c2csc(NC3=NCCCCC3)n2)cc1 do in these assays?
Cneo AK release: 0; CaV13 FRET inh: -14; CFTR F508del cor: 11*; Ecoli rRNA inh: 7

Results for CC(C)NC(=O)N(C)C[C@H]1OCCCC[C@H](C)Oc2ccc(NC(=O)Nc3cccc4ccccc34)cc2C(=O)N([C@H](C)CO)C[C@H]1C ?
Ecoli rRNA inh: 2

Results for O=C(N/N=C/c1ccc(O)cc1)Nc1cccc2nsnc12 ?
CaV13 FRET inh: -11; CFTR F508del cor: -12; Ecoli rRNA inh: -31*

How did Cc1ccc(-c2nnc(NC(=O)c3ccco3)o2)c(C)c1 do in these assays?
Cneo AK release: -9; CaV13 FRET inh: -3; CFTR F508del cor: -1; Ecoli rRNA inh: -24*

What do the screens show for `CCOc1ccc(N2CC(C(=O)NCCc3c[nH]c4ccc(OC)cc34)CC2=O)cc1` (stereo not drawn)?
Cneo AK release: -1; CaV13 FRET inh: -7; CFTR F508del cor: -2; Ecoli rRNA inh: 1

What do the screens show for `CNC[C@H]1OCCCC[C@@H](C)Oc2ccc(NC(=O)NC(C)C)cc2C(=O)N([C@H](C)CO)C[C@@H]1C`?
Cneo AK release: -1; CFTR F508del cor: 1; Ecoli rRNA inh: 3

How did O=C(CC1CC1)N1CC(=O)N2[C@H](CO)[C@H](c3ccc(C#Cc4cccc(F)c4)cc3)[C@@H]2C1 do in these assays?
CFTR F508del cor: 1; Ecoli rRNA inh: -40

What do the screens show for `C[C@@H]1CN([C@@H](C)CO)C(=O)c2cc(NC(=O)CCC(F)(F)F)ccc2O[C@@H](C)CCCCO[C@@H]1CN(C)C(=O)Nc1ccccc1`?
Cneo AK release: 50; CFTR F508del cor: 2; Ecoli rRNA inh: 0

How did O=C(NC1CC1)c1cc2cc3ccccc3nc2s1 do in these assays?
Cneo AK release: -5; CFTR F508del cor: -4; Ecoli rRNA inh: -21*

How did C[C@@H]1CN([C@@H](C)CO)C(=O)c2cc(C#CCN(C)C)cnc2O[C@H]1CN(C)Cc1ccc(-c2ccccc2)cc1 do in these assays?
Cneo AK release: -8; CFTR F508del cor: 9.2*!; Ecoli rRNA inh: 3

How did C[C@H]1CCCCO[C@H](CN(C)C(=O)Cc2ccccc2)[C@@H](C)CN([C@@H](C)CO)C(=O)c2cc(N(C)C)ccc2O1 do in these assays?
CFTR F508del cor: 11*; Ecoli rRNA inh: -6

Results for Cc1ccc(/C=N/Nc2ncc(Cl)cc2Cl)s1 ?
CaV13 FRET inh: -9; CFTR F508del cor: 0; Ecoli rRNA inh: -22*

How did O=C(NC1CCCCC1)N[C@H]1C=C[C@@H](CC(=O)N2CCOCC2)O[C@H]1CO do in these assays?
Cneo AK release: 104*; CFTR F508del cor: -2; Ecoli rRNA inh: -1

Results for Cc1ccc(SCc2cn3c(C)csc3n2)cc1 ?
Cneo AK release: -5; CaV13 FRET inh: -7; CFTR F508del cor: -3; Ecoli rRNA inh: -51*

How did CCN(C(C)=O)c1cnc(C=NNC(N)=S)c2ccccc12 do in these assays?
CaV13 FRET inh: -7; CFTR F508del cor: 3; Ecoli rRNA inh: 11

What do the screens show for `O=C(NCc1cccnc1)c1cc(C2CCCCN2C(=O)CCCc2ccccc2)on1` (stereo not drawn)?
Cneo AK release: 0; CaV13 FRET inh: -4; CFTR F508del cor: 12*; Ecoli rRNA inh: -2

How did Clc1c(Cl)c(Cl)c2n[nH]nc2c1Cl do in these assays?
CaV13 FRET inh: -14; CFTR F508del cor: 0; Ecoli rRNA inh: -53*

What do the screens show for `CC1(C)CC(=O)C2=C(C1)N(CCN1CCOCC1)C1=C(C(=O)CC(C)(C)C1)C2c1cccc(Cl)c1`?
Cneo AK release: 2; CaV13 FRET inh: 0

What do the screens show for `COc1ccc(OC)c(-c2nnc3n2N=C(c2ccc(OC)c(OC)c2)CS3)c1`?
Cneo AK release: 2; CaV13 FRET inh: -7; CFTR F508del cor: 9.5*; Ecoli rRNA inh: -19*

Results for CCCC#Cc1cnc2c(c1)C(=O)N([C@@H](C)CO)C[C@@H](C)[C@@H](CN(C)C(=O)Cc1cccnc1)O2 ?
Cneo AK release: -1; CFTR F508del cor: 3; Ecoli rRNA inh: 6

Results for O=S1(=O)N[C@H](Cc2ccccc2)COc2cc(N3CCCCC3)ccc21 ?
CaV13 FRET inh: -3; CFTR F508del cor: -5; Ecoli rRNA inh: -2

How did Cc1ccc(-c2c[n+](CC(=O)Nc3ccc(C)cc3C)c3n2CCC3)cc1 do in these assays?
Cneo AK release: 2; CaV13 FRET inh: -20; CFTR F508del cor: 1; Ecoli rRNA inh: -33*

How did C=CCCC(=O)Nc1nc(C)c(-c2csc(Nc3cc(OC)ccc3OC)n2)s1 do in these assays?
Cneo AK release: -1; CaV13 FRET inh: -8; CFTR F508del cor: 8.8*; Ecoli rRNA inh: 6

Results for COCCNC(=O)C[C@H]1CC[C@H]2[C@H](COc3ccc(NC(=O)Nc4ccccc4)cc3C(=O)N2C)O1 ?
Cneo AK release: 2; CFTR F508del cor: -1; Ecoli rRNA inh: 3

How did S=C(c1ccc(-c2cccc(Cl)c2)o1)N1CCOCC1 do in these assays?
Cneo AK release: -3; CaV13 FRET inh: -9; CFTR F508del cor: -2; Ecoli rRNA inh: 0

How did Nc1ccc(-c2nc3ccc(N)cc3[nH]2)cc1 do in these assays?
CaV13 FRET inh: -22; CFTR F508del cor: -3; Ecoli rRNA inh: -16

How did C[C@@H]1CN([C@@H](C)CO)C(=O)c2cc(-c3ccc(C#N)cc3)cnc2O[C@@H]1CN(C)C(=O)CC1CC1 do in these assays?
Cneo AK release: -1; CFTR F508del cor: -1; Ecoli rRNA inh: 4

What do the screens show for `O=C(Nc1cccc(F)c1)N1CCCCN2[C@H](C1)[C@H](c1ccc(C#Cc3ccccc3)cc1)[C@@H]2CO`?
Cneo AK release: 0; CFTR F508del cor: 5; Ecoli rRNA inh: 5
